# Source: ChEMBL document CHEMBL1158344, “Synthesis and antinociceptive activities of some pyrazoline derivatives” (Eur J Med Chem, 2009)
# Key:
# Mus musculus [1] = assay: Analgesic activity in Swiss albino mouse assessed as analgesia at 10 mg/kg by hot plate method; assay type: functional
# How it was run: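 Mice (n = 7) were dosed with the test compound in sunflower oil vehicle. Thirty minutes later each mouse was placed on a hot plate at 55 ± 1.0 °C. Latency to forepaw licking or jumping out of the glass beaker was recorded, with a 30 s cut-off. Values are mean ± SEM % analgesia.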
# Mus musculus [2] = assay: Antinociceptive activity in Swiss albino mouse assessed as protection against acetic acid-induced writhing at 10 mg/kg, ip administered 30 mins before acetic acid challenge; assay type: functional; conditions: route intraperitoneal
# How it was run: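 Mice (n = 7) were given the compound i.p. in sunflower oil vehicle, then 0.6% acetic acid i.p. (10 mL/kg) 30 min later. Abdominal contractions and stretches were counted for 10 min, starting 5 min after the acid. % protection = [(control mean − treated mean)/control mean] × 100. Values are mean ± SEM.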
# Mus musculus [3] = assay: Analgesic activity in 5 mg/kg naloxone pretreated Swiss albino mouse assessed as analgesia at 100 mg/kg by hot plate method; assay type: functional
# How it was run: (§1)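 Mice, n = 7 per group, were placed one at a time on a hot plate held at 55 ± 1.0 °C. Latency to forepaw licking or to jumping out of the glass beaker was recorded, with a cut-off of 30 s. Latency was read 30 min after compound at 100 mg/kg or sunflower oil vehicle. In naloxone groups, naloxone 5 mg/kg ip was given 15 min before compound. Results are reported as % analgesia, mean ± SEM.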
# Mus musculus [4] = assay: Antinociceptive activity in 5 mg/kg naloxone pretreated Swiss albino mouse assessed as protection against acetic acid-induced writhing at 100 mg/kg, ip administered 30 mins before acetic acid challenge; assay type: functional
# How it was run: (§2)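 Mice, n = 7 per group, received sunflower oil vehicle or compound at 100 mg/kg ip. 30 min later they were given 0.6% acetic acid ip at 10 mL/kg. Abdominal contractions and stretches were counted over 10 min, starting 5 min after the acetic acid. In naloxone groups, naloxone was given 15 min before compound. % protection = [(control mean − treated mean)/control mean] × 100.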
# Mus musculus [5] = species: Mus musculus; assay: Neurological deficit effect in Swiss albino mouse assessed as effect on motor coordination by measuring fall latency by Rota rod test; conditions: in vivo
# How it was run: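 Mice were trained for three consecutive days on a Rota-Rod at 16 rev/min, and only those staying on longer than 180 s were used. Each mouse was tested on the rod 5 min after the hot plate test, and the latency to fall was recorded.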
# Mus musculus [6] = assay: Toxicity in Swiss albino mouse assessed as mortality at 100 mg/kg; assay type: organism-based; parameters: dose 100 mg/kg; conditions: in vivo
# Mus musculus [7] = assay: Analgesic activity in Swiss albino mouse assessed as analgesia at 100 mg/kg by hot plate method; assay type: functional; how it was run: as §1
# Mus musculus [8] = assay: Antinociceptive activity in Swiss albino mouse assessed as protection against acetic acid-induced writhing at 100 mg/kg, ip administered 30 mins before acetic acid challenge; assay type: functional; conditions: route intraperitoneal; how it was run: as §2
Compound,Activity (Mus musculus [1]) [%],Activity (Mus musculus [2]) [%],Activity (Mus musculus [3]) [%],Activity (Mus musculus [4]) [%],Activity (Mus musculus [5]),Activity (Mus musculus [6]),Activity (Mus musculus [7]) [%],Activity (Mus musculus [8]) [%]
CN1CC[C@]23c4c5ccc(O)c4O[C@H]2[C@@H](O)C=C[C@H]3[C@H]1C5 [MORPHINE],92.9,87.45,,,,,,
COc1ccc(C2CC(c3ccccc3)=NN2C(=O)CSc2nc3cc(Cl)ccc3o2)cc1 (stereo not drawn),,,-2.95,5.58,Non-toxic,Non-toxic,47.7,43.32
O=C(CSc1nc2ccccc2[nH]1)N1N=C(c2ccccc2)CC1c1ccccc1 (stereo not drawn),,,-1.5,12.56,Non-toxic,Non-toxic,61.9,85.13
Cc1ccc(C2=NN(C(=O)CSc3nc4cc(Cl)ccc4o3)C(c3ccccc3)C2)cc1C (stereo not drawn),,,-0.97,21.39,Non-toxic,Non-toxic,72.6,98.14
COc1ccc(C2CC(c3ccccc3)=NN2C(=O)CSc2nc3ccccc3[nH]2)cc1 (stereo not drawn),,,-1.34,22.32,Non-toxic,Non-toxic,60.6,97.21
Cc1ccc(C2=NN(C(=O)CSc3nc4ccccc4[nH]3)C(c3ccccc3)C2)cc1C (stereo not drawn),,,-0.58,19.07,Non-toxic,Non-toxic,82.5,97.67
O=C(CSc1nc2cc(Cl)ccc2o1)N1N=C(c2ccccc2)CC1c1ccccc1 (stereo not drawn),,,-1.32,7.44,Non-toxic,Non-toxic,59.7,57.72
